Data reported in ChEMBL document CHEMBL1124112, “Indoline analogues of idazoxan: potent alpha 2-antagonists and alpha 1-agonists” (J Med Chem, 1988).

What was measured:
Rattus norvegicus [1] = assay: In vivo antagonist dose producing two fold shift of cirazoline in pithed rats. (postjunctional); type: functional
Method in brief: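 Pithed rats, separate groups (n = 4-6). Cirazoline cumulative dose-response on diastolic blood pressure (postjunctional α1) was recorded with and without antagonist given iv. The antagonist dose (μg/kg, iv) giving a twofold rightward shift of the cirazoline curve was reported as DR2.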

Rattus norvegicus [2] = assay: In vivo antagonist dose producing two fold shift of UK-14,304 in pithed rats. (prejunctional)
[3] = tested on: Adrenergic receptor alpha-2 (Rattus norvegicus); assay: Agonism at alpha-2 adrenergic receptor, determined as dose required to produce a two fold shift of the cumulative dose-response curve to UK-14304 on the twitch response in rat vas deferens.
[4] = molecular target: Adrenergic receptor alpha-2 (Rattus norvegicus) (UniProt P22086+P19328+P22909); assay: Antagonism at alpha-2 adrenergic receptor, determined as dose required to produce a two fold shift of the dose-response curve to UK-14304 on the twitch response in rat vas deferens; type: functional, tissue-based
Method in brief: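 Pithed rats, iv. Antagonist given before a cumulative dose-response curve to UK-14,304 on the vas deferens twitch response. DR2 is the antagonist dose (μg/kg) giving a twofold shift of the curve. Separate groups of rats (n = 4-6).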

Rattus norvegicus [5] = assay: In vivo ED40 is the raising diastolic blood pressure by 40 mm Hg in pithed rats. (postjunctional); type: functional; settings: Artery
Method in brief: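 Pithed rats, compound given iv in cumulative doses. ED40 is the dose (μg/kg) raising diastolic blood pressure by 40 mmHg. Separate groups of rats (n = 4-6).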

[6] = molecular target: T1, Adrenergic receptor alpha-1 (Rattus norvegicus, UniProt P15823+P23944+P43140); assay: Inhibition of saturable binding of [3H]prazosin to alpha1-site in rat cerebral cortical membranes.; type: cell membranes, Membrane
T1 sequence (P15823 whole entry): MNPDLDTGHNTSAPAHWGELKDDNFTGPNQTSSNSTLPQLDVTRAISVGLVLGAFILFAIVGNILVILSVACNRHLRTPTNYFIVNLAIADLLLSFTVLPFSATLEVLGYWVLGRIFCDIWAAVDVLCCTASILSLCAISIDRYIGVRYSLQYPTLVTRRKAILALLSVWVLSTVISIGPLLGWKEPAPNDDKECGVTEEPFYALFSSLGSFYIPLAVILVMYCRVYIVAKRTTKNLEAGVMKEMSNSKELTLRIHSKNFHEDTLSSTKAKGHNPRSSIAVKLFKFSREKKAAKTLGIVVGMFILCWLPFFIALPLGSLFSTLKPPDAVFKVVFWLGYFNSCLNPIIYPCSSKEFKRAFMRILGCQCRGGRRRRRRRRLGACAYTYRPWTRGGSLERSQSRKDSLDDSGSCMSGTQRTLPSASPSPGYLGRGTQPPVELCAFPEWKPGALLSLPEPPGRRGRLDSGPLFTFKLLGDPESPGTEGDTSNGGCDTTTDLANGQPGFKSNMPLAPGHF
T1 sequence (P23944 whole entry): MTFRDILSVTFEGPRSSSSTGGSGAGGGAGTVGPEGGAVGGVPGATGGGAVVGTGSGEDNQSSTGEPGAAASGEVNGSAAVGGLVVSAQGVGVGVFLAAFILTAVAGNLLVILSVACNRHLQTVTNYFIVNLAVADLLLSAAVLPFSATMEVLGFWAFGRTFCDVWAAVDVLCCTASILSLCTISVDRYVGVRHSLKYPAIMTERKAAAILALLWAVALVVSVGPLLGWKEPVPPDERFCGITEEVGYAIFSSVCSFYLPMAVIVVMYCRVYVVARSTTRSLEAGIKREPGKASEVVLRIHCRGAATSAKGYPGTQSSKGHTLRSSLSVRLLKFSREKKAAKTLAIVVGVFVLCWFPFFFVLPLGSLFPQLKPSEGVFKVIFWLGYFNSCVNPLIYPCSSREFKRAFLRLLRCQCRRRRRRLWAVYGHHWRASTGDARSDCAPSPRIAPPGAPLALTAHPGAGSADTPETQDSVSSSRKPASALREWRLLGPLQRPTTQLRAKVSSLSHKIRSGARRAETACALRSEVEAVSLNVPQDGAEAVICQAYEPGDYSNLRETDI
T1 sequence (P43140 whole entry): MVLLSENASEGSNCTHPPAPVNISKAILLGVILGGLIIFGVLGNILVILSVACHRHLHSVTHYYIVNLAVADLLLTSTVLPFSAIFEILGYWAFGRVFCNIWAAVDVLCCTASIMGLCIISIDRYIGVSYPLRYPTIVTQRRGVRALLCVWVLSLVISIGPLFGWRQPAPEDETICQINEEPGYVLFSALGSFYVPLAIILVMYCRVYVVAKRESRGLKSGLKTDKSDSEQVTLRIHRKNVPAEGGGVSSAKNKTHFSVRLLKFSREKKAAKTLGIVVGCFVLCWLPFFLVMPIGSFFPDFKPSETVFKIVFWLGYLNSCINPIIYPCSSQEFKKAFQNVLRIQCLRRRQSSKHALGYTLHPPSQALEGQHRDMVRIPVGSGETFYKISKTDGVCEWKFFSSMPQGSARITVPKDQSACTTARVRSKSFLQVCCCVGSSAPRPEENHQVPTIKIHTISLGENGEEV

[7] = molecular target: T2, Adrenergic receptor alpha-2 (Rattus norvegicus, UniProt P22086+P19328+P22909); assay: Inhibition of saturable binding of [3H]idazoxan to alpha2-site in rat cerebral cortical membranes.; type: cell membranes, Membrane
T2 sequence (P22086 whole entry): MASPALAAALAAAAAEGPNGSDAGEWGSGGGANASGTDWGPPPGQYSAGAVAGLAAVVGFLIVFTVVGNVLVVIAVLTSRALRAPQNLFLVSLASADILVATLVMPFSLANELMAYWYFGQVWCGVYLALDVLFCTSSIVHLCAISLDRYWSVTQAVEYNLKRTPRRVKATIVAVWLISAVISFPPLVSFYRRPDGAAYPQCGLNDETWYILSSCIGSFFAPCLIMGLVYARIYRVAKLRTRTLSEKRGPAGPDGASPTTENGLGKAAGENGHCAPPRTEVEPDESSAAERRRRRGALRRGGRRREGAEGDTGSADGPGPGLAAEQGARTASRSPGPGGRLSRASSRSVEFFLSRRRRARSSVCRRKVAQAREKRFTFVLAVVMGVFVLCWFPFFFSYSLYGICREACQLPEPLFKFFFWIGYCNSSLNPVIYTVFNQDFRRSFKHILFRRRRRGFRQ
T2 sequence (P19328 whole entry): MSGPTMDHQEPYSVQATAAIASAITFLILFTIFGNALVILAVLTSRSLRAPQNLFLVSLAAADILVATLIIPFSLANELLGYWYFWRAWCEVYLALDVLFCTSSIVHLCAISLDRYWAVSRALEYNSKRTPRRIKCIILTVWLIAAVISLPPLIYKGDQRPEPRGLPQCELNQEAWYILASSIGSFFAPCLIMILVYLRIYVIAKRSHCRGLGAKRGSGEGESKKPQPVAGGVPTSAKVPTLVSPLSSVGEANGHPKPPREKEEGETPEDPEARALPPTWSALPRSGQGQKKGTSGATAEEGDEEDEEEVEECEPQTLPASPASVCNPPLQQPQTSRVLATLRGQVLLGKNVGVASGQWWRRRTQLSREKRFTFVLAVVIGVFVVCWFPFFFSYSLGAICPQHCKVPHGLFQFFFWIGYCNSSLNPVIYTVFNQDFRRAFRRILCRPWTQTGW
T2 sequence (P22909 whole entry): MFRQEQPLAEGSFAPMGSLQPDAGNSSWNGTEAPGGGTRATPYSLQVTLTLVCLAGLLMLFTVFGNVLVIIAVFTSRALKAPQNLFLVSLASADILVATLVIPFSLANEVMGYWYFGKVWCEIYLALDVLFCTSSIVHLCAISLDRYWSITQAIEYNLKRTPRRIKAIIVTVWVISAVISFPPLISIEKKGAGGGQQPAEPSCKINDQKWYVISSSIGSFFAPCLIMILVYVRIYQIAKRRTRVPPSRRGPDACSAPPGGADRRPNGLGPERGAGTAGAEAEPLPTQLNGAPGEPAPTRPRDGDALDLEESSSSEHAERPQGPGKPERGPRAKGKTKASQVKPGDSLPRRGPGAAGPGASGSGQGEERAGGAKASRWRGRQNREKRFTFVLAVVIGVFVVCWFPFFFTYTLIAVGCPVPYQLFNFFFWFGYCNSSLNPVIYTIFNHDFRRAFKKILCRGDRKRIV

[8] = molecular target: Adrenergic receptor alpha-1 (Rattus norvegicus) (UniProt P15823+P23944+P43140); assay: Agonism at alpha-1 adrenergic receptor, determined as the dose required to produce a two fold shift of the cirazoline on diastolic blood pressure.; type: functional, tissue-based; settings: Artery
Rattus norvegicus [9] = assay: In vivo antagonist dose producing two fold shift of cirazoline in pithed rats. (postjunctional); AG- agonist; type: functional, organism-based; settings: filed as agonist
Method in brief: (§1)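 Pithed rats, iv. Antagonist given before a cumulative dose-response curve to cirazoline on diastolic blood pressure. DR2 is the antagonist dose (μg/kg) giving a twofold rightward shift. Separate groups of rats (n = 4-6).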

Rattus norvegicus [10] = assay: In vivo dose required to inhibit vas deferens contraction by 25% after pretreatment with prazosin in pithed rats. (prejunctional); ant- antagonist; type: functional, organism-based; settings: filed as antagonist
Method in brief: (§2)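 Pithed rats pretreated with prazosin (1 mg/kg). Compound given iv in cumulative doses. ED25 is the dose (μg/kg) inhibiting vas deferens contraction by 25%. Separate groups of rats (n = 4-6).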

Rattus norvegicus [11] = assay: In vivo dose required to inhibit vas deferens contraction by 25% after pretreatment with prazosin in pithed rats. (prejunctional); type: functional; method in brief: as §2
[12] = molecular target: T1, Adrenergic receptor alpha-1; assay: Inhibition of saturable binding of [3H]prazosin to alpha-1 adrenergic receptor site in rat cerebral cortical membranes.; type: cell membranes, Membrane
Rattus norvegicus [13] = assay: In vivo antagonist dose producing two fold shift of cirazoline in pithed rats. […]; type: functional
Rattus norvegicus [14] = assay: In vivo antagonist dose producing two fold shift of cirazoline in pithed rats. (postjunctional);AG- agonist; type: functional, organism-based; settings: filed as agonist; method in brief: as §1
Rattus norvegicus [15] = assay: In vivo antagonist dose producing two fold shift of cirazoline in pithed rats. (postjunctional)

Structure (SMILES)	DR2 (Rattus norvegicus [1])	DR2 (Rattus norvegicus [2])	Prejunctional agonist potency [3]	Prejunctional antagonist potency [4]	ED40 (Rattus norvegicus [5])	Ki [6]	Ki [7]	Postjunctional agonist potency [8]	ED40 (Rattus norvegicus [9])	ED25 (Rattus norvegicus [10])	ED25 (Rattus norvegicus [11])	Ki [12]	ED40 (Rattus norvegicus [13])	ED40 (Rattus norvegicus [14])	DR2 (Rattus norvegicus [15])
COc1cc2nc(N3CCN(C(=O)c4ccco4)CC3)nc(N)c2cc1OC [PRAZOSIN]	0.0094 mg/kg	5.44 mg/kg	–	–	–	–	–	–	–	–	–	–	–	–	–
CCN1c2cccc(Cl)c2CC1C1=NCCN1 (centres undefined)	–	0.0015 mg/kg	0.51	8	0.8 µg/kg	1.9 nM	0.42 nM	4.4	Agonist	Antagonist	–	–	–	–	–
CN1c2ccccc2CC1C1=NCCN1 (centres undefined)	–	–	0.77	5.5	0.5 µg/kg	–	0.69 nM	3.8	–	–	4.1 µg/kg	3.86 nM	3.7 µg/kg	Agonist	–
Cl.c1ccc(N2c3ccccc3CC2C2=NCCN2)cc1 (centres undefined)	–	0.0094 mg/kg	0	0.5	1.1 µg/kg	8.4 nM	3 nM	5.3	Agonist	Antagonist	–	–	–	–	–
CN1c2cccc(Cl)c2CC1C1=NCCN1.Cl (centres undefined)	–	0.0024 mg/kg	0.29	10	0.2 µg/kg	–	0.16 nM	17	–	Antagonist	–	13.1 nM	–	Agonist	–
CCCN1c2ccccc2CC1C1=NCCN1 (centres undefined)	–	0.0071 mg/kg	0	3.2	3.8 µg/kg	3.7 nM	0.96 nM	3.9	Agonist	Antagonist	–	–	–	–	–
c1ccc2c(c1)OCC(C1=NCCN1)O2 (centres undefined) [IDAZOXAN]	–	0.0202 mg/kg	–	–	65.5 µg/kg	–	–	–	–	–	–	–	–	–	1.43 mg/kg
CCN1c2ccccc2CC1C1=NCCN1 (centres undefined)	–	0.0016 mg/kg	0	9.1	3.3 µg/kg	3.72 nM	0.24 nM	1.4	Agonist	Antagonist	–	–	–	–	–
